The record followed here is ChEMBL document CHEMBL1817574, “Development of novel conformation-constrained cytotoxic derivatives of cheliensisin A by embedment of small heterocycles” (Eur J Med Chem, 2011).

Where only a bound is given, the exact number is not on record here.

The test system of one data set is SK-BR-3. Description: Cytotoxicity against human SKBR3 cells after 48 hrs by MTT assay. In kind it is functional, cell-based. The following applies: SK-BR-3, 48 h. A general note: Formazan colour is commonly taken as a measure of viable cells.
Another data set has as its system PANC-1. Description: Cytotoxicity against human PANC1 cells after 48 hrs by MTT assay. It counts as functional, cell-based. The note with it: PANC-1, 48 h.
The next data set has as its system A549. Kind of data set: Cytotoxicity against human A549 cells after 48 hrs by MTT assay. In kind it is functional, cell-based. The following applies: A549, 48 h.
For data set [1], the system named is HL-60. Kind of data set: Cytotoxicity against human HL60 cells after 48 hrs by MTT assay. In kind it is functional, cell-based. The note with it: HL-60, 48 h. The method in brief: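 Log-phase HL-60 cells were seeded at 1.25 × 10⁵ cells/mL and treated in four replicates across various concentrations for 48 h. MTT (5 mg/mL solution) was then added and incubated a further 4 h. The wells were then solubilised with 10% SDS–5% isobutanol–0.012 mol/L HCl before the colorimetric read-out.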

A further data set concerns SMMC-7721. Kind of data set: Cytotoxicity against human SMMC7721 cells after 48 hrs by MTT assay. In kind it is functional, cell-based. The following applies: SMMC-7721, 48 h.
The nature of data set [2]: Chemical stability of the compound in 0.1 M phosphate buffer at pH 7.0 at 0.1 mg/mL after 12 hrs by HPLC analysis. In kind it is physicochemical. The following applies: pH 7, 12 h.
The subject of data set [3] is HL-60. Kind of data set: Ratio IC50 for cheliensisin A to compound for human HL60 cells after 48 hrs by MTT assay. It counts as functional.

Consider `CC(=O)O[C@H]1C=CC(=O)O[C@@H]1[C@H]1N=C(c2ccccc2)O[C@@H]1c1ccccc1`, for which the half-maximal inhibitory concentration (IC50) with SK-BR-3, with PANC-1, with A549, with HL-60 [1] and in the data set on SMMC-7721 was > 40 µM throughout.

Take `CC(=O)O[C@H]1C=CC(=O)O[C@@H]1[C@@H]1N=C(c2ccccc2)O[C@@H]1c1ccccc1`: the IC50 was 3.65 µM in the data set with SK-BR-3; 12.8 µM with PANC-1; 18.3 µM in the data set with A549; 4.3 µM in the data set on HL-60 [1]; 17.7 µM in the data set on SMMC-7721.

For the molecule `CC(=O)O[C@H]1C=CC(=O)O[C@@H]1[C@H]1N=C(Cc2ccccc2)O[C@@H]1c1ccccc1`, the IC50 in the data set on SK-BR-3 was 35.2 µM; in the data set on PANC-1, > 40 µM; in the data set with A549 it was > 40 µM; in the data set on HL-60 [1], 17.8 µM; with SMMC-7721, > 40 µM.

Consider `C/C=C/C1=N[C@@H]([C@H]2OC(=O)C=C[C@@H]2OC(C)=O)[C@@H](c2ccccc2)O1`, for which the 50% inhibitory concentration (IC50) in the data set on SK-BR-3 was 2.22 µM; in the data set with PANC-1, 3.87 µM; in the data set on A549, 30.7 µM; with HL-60 [1], 1.26 µM; in the data set with SMMC-7721 it was 14.5 µM.

On to `C/C=C\C1=N[C@H]([C@H]2OC(=O)C=C[C@@H]2OC(C)=O)[C@@H](c2ccccc2)O1`, for which the 50% inhibitory concentration (IC50) is > 40 µM in the data set on SK-BR-3; 23 µM with PANC-1; > 40 µM in the data set with A549; 4.59 µM with HL-60 [1]; 27 µM in the data set on SMMC-7721.

Regarding `C/C=C/C1=N[C@H]([C@H]2OC(=O)C=C[C@@H]2OC(C)=O)[C@@H](c2ccccc2)O1`, the IC50 with SK-BR-3 was 18 µM; with PANC-1, 24.4 µM; in the data set on A549, > 40 µM; in the data set on HL-60 [1], 6.93 µM; with SMMC-7721, > 40 µM.

As for `CC(=O)O[C@H]1C=CC(=O)O[C@@H]1[C@@H]1N=C(/C=C/c2ccccc2)O[C@@H]1c1ccccc1`, the 50% inhibitory concentration (IC50) came to 4.03 µM in the data set with SK-BR-3; 4.1 µM with PANC-1; 18.9 µM in the data set on A549; 0.48 µM with HL-60 [1]; 21 µM in the data set with SMMC-7721. In addition, the Stability result in data set [2] is listed as “Stable”. In addition, the “Ratio IC50” value in the data set with HL-60 [3] worked out at 4.

Turning to `CC(=O)O[C@H]1C=CC(=O)O[C@@H]1[C@H]1N=C(/C=C/c2ccccc2)O[C@@H]1c1ccccc1`, the IC50 in the data set with SK-BR-3 amounted to 23.1 µM; in the data set on PANC-1, 21.1 µM; with A549, 21.9 µM; in the data set with HL-60 [1] it was 4.05 µM; with SMMC-7721, 24 µM.

Regarding `CC(=O)O[C@H]1C=CC(=O)O[C@@H]1[C@H]1N=C(C)O[C@@H]1c1ccccc1`, the IC50 in the data set with SK-BR-3 is 7.26 µM; with PANC-1 it was 16.6 µM; in the data set with A549 it was > 40 µM; in the data set with HL-60 [1], 2.52 µM; in the data set with SMMC-7721 it was 16.3 µM.

Regarding `CC(=O)O[C@H]1C=CC(=O)O[C@@H]1[C@H]1N=C(C(=O)c2ccccc2)O[C@@H]1c1ccccc1`, the half-inhibitory concentration (IC50) in the data set on SK-BR-3, in the data set on PANC-1, with A549, in the data set with HL-60 [1] and in the data set on SMMC-7721 was > 40 µM each time.

Regarding `CC(=O)O[C@H]1C=CC(=O)O[C@@H]1c1nc(/C=C/c2ccccc2)oc1-c1ccccc1`, the IC50 turned out to be 7.36 µM in the data set with SK-BR-3; 7.22 µM in the data set with PANC-1; 24.8 µM in the data set with A549; 5.89 µM with HL-60 [1]; 24.6 µM in the data set on SMMC-7721. Further, in data set [2], the Stability entry is reported as “Stable”.

With `C/C=C\c1nc([C@H]2OC(=O)C=C[C@@H]2OC(C)=O)c(-c2ccccc2)o1`, the IC50 with SK-BR-3, with PANC-1, with A549, with HL-60 [1] and in the data set with SMMC-7721 was > 40 µM each time.

On to `CC(=O)O[C@H]1C=CC(=O)O[C@@H]1c1nc(-c2ccccc2)oc1-c1ccccc1`, for which the IC50 in the data set on SK-BR-3 is 12 µM; in the data set with PANC-1 it was 13.9 µM; with A549, 14.7 µM; in the data set on HL-60 [1] it was 2.59 µM; in the data set on SMMC-7721, 15.7 µM.

With `CC(=O)O[C@H]1C=CC(=O)O[C@@H]1[C@H](NC(=O)c1ccccc1)[C@H](O)c1ccccc1`, the IC50 in the data set on SK-BR-3, with PANC-1, in the data set with A549, in the data set on HL-60 [1] and in the data set with SMMC-7721 was > 40 µM in each case.

On to `CC(=O)O[C@H]1C=CC(=O)O[C@@H]1[C@@H](NC(=O)Cc1ccccc1)[C@H](O)c1ccccc1`, for which the IC50 is 38.8 µM with SK-BR-3; > 40 µM with PANC-1; > 40 µM in the data set on A549; 5.19 µM in the data set with HL-60 [1]; > 40 µM in the data set with SMMC-7721.

In the case of `CC(=O)O[C@H]1C=CC(=O)O[C@@H]1[C@@H](NC(=O)/C=C/c1ccccc1)[C@H](O)c1ccccc1`, the IC50 in the data set on SK-BR-3, in the data set with PANC-1, with A549, in the data set on HL-60 [1] and in the data set with SMMC-7721 was > 40 µM in each case.

For `CC(=O)O[C@H]1C=CC(=O)O[C@@H]1/C=C/c1ccccc1`, the 50% inhibitory concentration (IC50) was determined as 4.63 µM in the data set on SK-BR-3; 7.95 µM in the data set on PANC-1; 38.8 µM in the data set with A549; 2.68 µM in the data set with HL-60 [1]; 29 µM in the data set with SMMC-7721. Also, the Stability result in data set [2] was “Stable”.

With `CC(=O)O[C@H]1C=CC(=O)O[C@@H]1[C@@H](O)[C@@H](Nc1ccccc1)c1ccccc1`, the half-inhibitory concentration (IC50) in the data set with SK-BR-3, in the data set on PANC-1, with A549, with HL-60 [1] and in the data set on SMMC-7721 was > 40 µM in each case.

As for `CC(=O)O[C@H]1C=CC(=O)O[C@@H]1[C@@H](O)[C@H](O)c1ccccc1`, the 50% inhibitory concentration (IC50) in the data set with SK-BR-3, with PANC-1, with A549, in the data set on HL-60 [1] and in the data set on SMMC-7721 was > 40 µM throughout.

Take `CC(=O)O[C@H]1C=CC(=O)O[C@H]1[C@H]1OC(C)(C)O[C@@H]1c1ccccc1`: the IC50 in the data set on SK-BR-3, in the data set with PANC-1, with A549, in the data set on HL-60 [1] and with SMMC-7721 was > 40 µM throughout.

Take `CC(=O)O[C@H]1C=CC(=O)O[C@H]1[C@H]1OC(=O)O[C@@H]1c1ccccc1`: the IC50 in the data set on SK-BR-3, in the data set with PANC-1, with A549, with HL-60 [1] and with SMMC-7721 was > 40 µM throughout.

In the case of `CC(=O)O[C@H]1C=CC(=O)O[C@H]1[C@H]1O[C@@H]1c1ccccc1` [CHELIENSISIN A], the IC50 in the data set with SK-BR-3 came out at 20.3 µM; in the data set with PANC-1, 25.7 µM; with A549, 5.99 µM; in the data set with HL-60 [1], 1.97 µM; with SMMC-7721, 4.7 µM. Further, the Stability result in data set [2] is recorded as “Stable”.

By IC50 is commonly meant the concentration needed to halve the response being measured.
